Measured values as given in ChEMBL document CHEMBL1123566, “Synthesis and cardiac electrophysiological activity of 2- and 3-[(substituted phenyl)alkyl]quinuclidines. Structure-activity relationships” (1987).
“And” between values parts separate entries of the source, which are not always exact repeats. Equal values may be shown once.

What was measured:
Canis familiaris [1] = assay: Conduction time was determined by intraduodenal administration of two dosages of 1 mg/kg (low dose) of compound in anesthetized dogs. Value was reported for experiment 2; type: functional, Canis lupus familiaris
How it was run: (§1)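 Anesthetized dogs given the compound intraduodenally, generally as two doses with the second a cumulative total (low/high). FRP and CT measured at 15, 30 and 45 min after dosing. HR and BP taken during nonpacing intervals. Values are percent change from control per animal. Activity criterion is FRP or CT prolonged ≥12%. Vehicle: 5% dextrose in water/tragacanth.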

Canis familiaris [2] = assay: Conduction time was determined by intraduodenal administration of two dosages of 3 mg/kg (high dose) of compound in anesthetized dogs. Value was reported for experiment 2; type: functional, Canis lupus familiaris; how it was run: as §1
Canis familiaris [3] = assay: Conduction time was determined by intraduodenal administration of two dosages of 3 mg/kg (high dose) of compound in anesthetized dogs. Value was reported for experiment 3; type: functional, Canis lupus familiaris; how it was run: as §1
Canis familiaris [4] = assay: Conduction time was determined by intraduodenal administration of two dosages of 3 mg/kg (low dose) of compound in anesthetized dogs. Value was reported for experiment 1; type: functional, Canis lupus familiaris
How it was run: (§2)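 Anesthetized dogs; compound given intraduodenally, generally as two doses, the second a cumulative (high) dose. LV functional refractory period and conduction time measured 15, 30 and 45 min after dosing; heart rate and blood pressure measured during nonpacing intervals. Values are % change from control, given per individual animal. Active if FRP or CT prolonged by ≥12%.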

Canis familiaris [5] = assay: Heart rate was determined by intraduodenal administration of two dosages of 3 mg/kg of (low dose) compound in anesthetized dogs. Value was reported for experiment 1; type: functional, Canis lupus familiaris; how it was run: as §2
Canis familiaris [6] = assay: Left ventricular refractory period was determined by intraduodenal administration of two dosages of 1 mg/kg of (low dose) compound in anesthetized dogs. Value was reported for experiment 3; type: functional, Canis lupus familiaris, Cardiac ventricle
How it was run: (§3)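 Anesthetized dogs, usually given two intraduodenal doses, with the second dose cumulative (low/high). Left ventricular FRP and CT were determined at 15, 30 and 45 min after dosing. HR and BP were measured during nonpacing intervals. Values are % change from control at low/high dose, for individual animals. The vehicle-stability set used 5% dextrose in water/tragacanth (n = 8).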

Canis familiaris [7] = assay: Heart rate was determined by intraduodenal administration of two dosages of 10 mg/kg of (high dose) compound in anesthetized dogs. Value was reported for experiment 3; type: functional, Canis lupus familiaris; how it was run: as §1
Canis familiaris [8] = assay: Heart rate was determined by intraduodenal administration of two dosages of 1 mg/kg of (low dose) compound in anesthetized dogs. Value was reported for experiment 2; type: functional, Canis lupus familiaris; how it was run: as §1
Canis familiaris [9] = assay: Left ventricular refractory period was determined by intraduodenal administration of two dosages of 10 mg/kg of (high dose) compound in anesthetized dogs. Value was reported for experiment 1; type: functional, Canis lupus familiaris, Cardiac ventricle
How it was run: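 Anesthetized dogs received two intraduodenal doses, the second cumulative (low dose/high dose). Left ventricular FRP and CT were measured 15, 30 and 45 min after dosing. Heart rate and mean blood pressure were taken during nonpacing intervals. Values are percent change from control. The vehicle was 5% dextrose in water/tragacanth. Activity was defined as ≥12% prolongation of FRP or CT.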

Canis familiaris [10] = assay: Left ventricular refractory period was determined by intraduodenal administration of two dosages of 1 mg/kg of (low dose) compound in anesthetized dogs. Value was reported for experiment 2; type: functional, Canis lupus familiaris, Cardiac ventricle; how it was run: as §3
Canis familiaris [11] = assay: Left ventricular refractory period was determined by intraduodenal administration of two dosages of 3 mg/kg of (high dose) compound in anesthetized dogs. Value was reported for experiment 2; type: functional, Canis lupus familiaris, Cardiac ventricle; how it was run: as §3
Canis familiaris [12] = assay: Left ventricular refractory period was determined by intraduodenal administration of two dosages of 3 mg/kg of (high dose) compound in anesthetized dogs. Value was reported for experiment 3; type: functional, Canis lupus familiaris, Cardiac ventricle; how it was run: as §3
Canis familiaris [13] = assay: Mean arterial blood pressure was determined by intraduodenal administration of two dosages of 1 mg/kg of (low dose) compound in anesthetized dogs. Value was reported for experiment 2; type: functional, Canis lupus familiaris; how it was run: as §3
Canis familiaris [14] = assay: Mean arterial blood pressure was determined by intraduodenal administration of two dosages of 3 mg/kg of (high dose) compound in anesthetized dogs. Value was reported for experiment 2; type: functional, Canis lupus familiaris; how it was run: as §3
Canis familiaris [15] = organism: Canis familiaris; assay: In vitro electrophysiological evaluation in canine cardiac ventricular muscle reported as % change for the functional refractory period (FRP) concentration range of 0.1-10 uM; design: species or system Canis lupus familiaris, Muscle tissue
How it was run: (§4)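 Canine right ventricular/papillary muscle strips in oxygenated Tyrode's, extracellular extra-stimulus conduction-interval method. FRP and CT are read from conduction-interval curves before and during rising concentrations. Compound is a 10 mM aqueous stock diluted into Tyrode's. Each strip is used once as its own control. Readouts are percent change from control at 10 μM, plus the maximum change with its concentration.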

Canis familiaris [16] = organism: Canis familiaris; assay: In vitro electrophysiological evaluation in canine cardiac ventricular muscle reported as maximum % change for conduction time(CT) at 0.1-10 uM concentration range; Minimal (<IO%increase or a decrease in CT); type: functional, Canis lupus familiaris, Muscle tissue; how it was run: as §4
Canis familiaris [17] = organism: Canis familiaris; assay: In vitro electrophysiological evaluation in canine cardiac Purkinje fibres reported as percent change Vmax concentration range of 0.1-100 uM; Minimal (<IO%increase or a decrease in CT); type: functional; details: Canis lupus familiaris; Purkinje fiber
How it was run: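 Canine cardiac Purkinje fibres, intracellular microelectrode recording, paced at a basic cycle length of 1 s. APD95 and Vmax read simultaneously. Compound: 10 mM stock in deionized water, diluted into Tyrode's solution, tested over the stated concentration range. Each fibre used once as its own control. Result is % change from control, given at 10 µM or as the maximum with its concentration. M = <10% decrease or an increase in Vmax.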

Canis familiaris [18] = organism: Canis familiaris; assay: In vitro electrophysiological evaluation in canine cardiac ventricular muscle reported as % change for conduction time(CT) at 0.1-100 uM concentration range; type: functional, Canis lupus familiaris, Muscle tissue; how it was run: as §4
Canis familiaris [19] = organism: Canis familiaris; assay: In vitro electrophysiological evaluation in canine cardiac ventricular muscle reported as % change for conduction time(CT) at 0.1-100 uM concentration range; Minimal (<IO%increase or a decrease in CT); type: functional, Canis lupus familiaris, Muscle tissue
Canis familiaris [20] = organism: Canis familiaris; assay: In vitro electrophysiological evaluation in canine cardiac ventricular muscle reported as maximum % change for functional refractory period (FRP) at 0.1-10 uM concentration range; design: species or system Canis lupus familiaris, Muscle tissue
Canis familiaris [21] = organism: Canis familiaris; assay: In vitro electrophysiological evaluation in canine cardiac ventricular muscle reported as maximum % change for conduction time(CT) at 0.1-100 uM concentration range; Minimal (<IO%increase or a decrease in CT); type: functional, Canis lupus familiaris, Muscle tissue
How it was run: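 Canine right ventricle and papillary muscle strips in oxygenated Tyrode's solution, fitted with stimulating and recording electrodes. The extra-stimulus conduction-interval method was adapted for in vitro use. FRP and CT were read from a conduction-interval curve before and after various compound concentrations, and expressed as percent change from control. Compounds were taken from 10 mM deionized-water stock into Tyrode's. Each strip was used once as its own control.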

Canis familiaris [22] = organism: Canis familiaris; assay: In vitro electrophysiological evaluation in canine cardiac Purkinje fibres reported as percent change Vmax concentration range of 0.01-100 uM; […]; type: functional; details: Canis lupus familiaris; Purkinje fiber
How it was run: (§5)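 Canine cardiac Purkinje fibers, intracellular recording, paced at a basic cycle length of 1 s. APD95 and Vmax are recorded together across cumulative concentrations. Compound is a 10 mM aqueous stock diluted into Tyrode's solution. Each fiber is used once as its own control. Readouts are percent change from control at 10 μM, and the maximum change with the concentration where it occurred.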

Canis familiaris [23] = organism: Canis familiaris; assay: In vitro electrophysiological evaluation in canine cardiac Purkinje fibres reported as % change for action potential duration at 0.01-100 uM concentration range; type: functional, Canis lupus familiaris, Purkinje fiber; how it was run: as §5

CCCCCCC[N+](CC)(CC)CCCCc1ccc(Cl)cc1.O=P([O-])(O)O [CLOFILIUM PHOSPHATE]
CT (Canis familiaris [1]): -5%
CT (Canis familiaris [2]): -7%
CT (Canis familiaris [3]): -7%
CT (Canis familiaris [4]): -4%
HR (Canis familiaris [5]): -9%
LV FRP (Canis familiaris [6]): 4%
HR (Canis familiaris [7]): -11%
HR (Canis familiaris [8]): -2%
LV FRP (Canis familiaris [9]): 22%
LV FRP (Canis familiaris [10]): -1%
LV FRP (Canis familiaris [11]): 2%
LV FRP (Canis familiaris [12]): 4%
Mean blood pressure (Canis familiaris [13]): -2%
Mean blood pressure (Canis familiaris [14]): -14%
FRP (Canis familiaris [15]): 38%
CT (Canis familiaris [16]): <10%
Vmax (Canis familiaris [17]): < 10%
CT (Canis familiaris [18]): 11%
CT (Canis familiaris [19]): <10%
FRP (Canis familiaris [20]): 38%
CT (Canis familiaris [21]): <10%
Vmax (Canis familiaris [22]): < 10%
APD95 (Canis familiaris [23]): 27% and 55%
